Several values for one entry are separate records, joined by “and”; a condition that tells them apart may be missing. Equal entries are not always repeated.
What was measured:
pooled HIM = test: Phase I biotransformation of DB289 in pooled HIM; assay type: in vitro ADME, human; conditions: for Phase I metabolite detection (HPLC/UV): 10 μM DB289, pooled HIM 0.2 mg/ml, NADPH, up to 120 min
How it was run: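 Test compound (10 μM) with pooled HIM (0.2 mg/ml) in 100 mM phosphate pH 7.4, 3.3 mM MgCl2. Equilibrated 5 min at 37°C, then started with 1 mM NADPH. Aliquots taken at 0, 15, 30 and 120 min were quenched in ice-cold acetonitrile and analysed by HPLC/UV. Metabolites were assigned by retention time against synthetic standards. Controls omitted NADPH, microsomal protein or substrate.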

[1] = Solubility in the incubation buffer; assay type: physicochemical; conditions: highest concentration tested 25 μM
[2] = tested on: human intestinal microsomes (HIM); test: Enzyme kinetics of M1 formation; assay type: in vitro ADME; conditions: for KMapp(1): 5 min
[3] = Enzyme kinetics of M1 formation; assay type: in vitro ADME, human; conditions: human
HLM = conditions: panel of HLM; ref Wang et al., 2006; cited from earlier work
[4] = tested on: pooled HLM (human liver microsomes); conditions: M1 formation, 0.02 mg/ml protein, 3 min, ref Wang et al., 2006; cited from earlier work
[5] = six healthy men, p.o. 14C-DB289, single-dose escalation; ref C. Olson, Immtech Pharmaceuticals Inc., personal communication; cited from earlier work
purified CYP4A11 = conditions: higher for CYP4A11; ref Powell et al., 1998; cited from earlier work
recombinant CYP2J2 [6] = conditions: ref Hashizume et al. (2002); cited from earlier work
[7] = tested on: P450 enzymes of pooled HIM (M1 formation from DB289); test: Chemical inhibition of M1 formation in pooled HIM; assay type: biochemical, human
recombinant CYP4F2 = biological target: T1, recombinant CYP4F2 (Homo sapiens, UniProt P78329); test: Effect of α-NF on M1 formation by recombinant CYP4F2; assay type: biochemical; conditions: recombinant CYP4F2, 1 μM α-NF, 3 μM DB289, P > 0.05
T1 sequence (P78329 5-520): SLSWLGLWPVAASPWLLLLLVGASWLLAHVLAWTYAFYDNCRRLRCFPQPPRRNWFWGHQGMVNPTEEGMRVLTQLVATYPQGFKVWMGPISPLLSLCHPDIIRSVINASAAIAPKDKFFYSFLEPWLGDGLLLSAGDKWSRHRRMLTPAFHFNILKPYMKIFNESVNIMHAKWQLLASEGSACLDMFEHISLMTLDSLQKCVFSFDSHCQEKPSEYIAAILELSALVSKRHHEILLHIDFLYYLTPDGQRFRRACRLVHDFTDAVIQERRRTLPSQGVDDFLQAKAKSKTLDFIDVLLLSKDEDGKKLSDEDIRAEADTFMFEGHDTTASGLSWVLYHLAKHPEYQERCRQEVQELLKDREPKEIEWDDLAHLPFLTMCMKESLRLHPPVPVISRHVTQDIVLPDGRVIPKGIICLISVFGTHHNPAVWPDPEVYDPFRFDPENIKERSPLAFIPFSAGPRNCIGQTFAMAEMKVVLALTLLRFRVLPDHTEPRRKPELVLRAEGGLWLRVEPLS

recombinant CYP3A4 = recombinant CYP3A4 (Homo sapiens, UniProt P08684); test: Effect of α-NF on M1 formation by recombinant CYP3A4; assay type: biochemical; conditions: recombinant CYP3A4 10 pmol/ml, 1 μM α-NF, 3 μM DB289, 15 min, P < 0.05
Chain of recombinant CYP3A4 (P08684 whole entry): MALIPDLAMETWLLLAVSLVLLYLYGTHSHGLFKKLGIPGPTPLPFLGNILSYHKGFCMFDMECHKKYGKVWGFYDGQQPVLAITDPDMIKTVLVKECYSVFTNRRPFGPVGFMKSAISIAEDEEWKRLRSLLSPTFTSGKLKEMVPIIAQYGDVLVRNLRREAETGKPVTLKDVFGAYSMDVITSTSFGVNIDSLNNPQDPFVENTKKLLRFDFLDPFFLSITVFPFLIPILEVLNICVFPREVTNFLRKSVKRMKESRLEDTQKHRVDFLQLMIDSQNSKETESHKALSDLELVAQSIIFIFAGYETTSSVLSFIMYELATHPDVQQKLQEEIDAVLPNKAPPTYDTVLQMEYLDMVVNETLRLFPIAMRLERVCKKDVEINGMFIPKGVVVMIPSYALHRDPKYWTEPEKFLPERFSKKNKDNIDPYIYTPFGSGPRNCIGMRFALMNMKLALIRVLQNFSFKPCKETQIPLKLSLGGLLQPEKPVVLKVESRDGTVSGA

pooled HLM = test: Effect of α-NF on M1 formation by pooled HLM; assay type: biochemical, human; conditions: 1 μM α-NF, 3 μM DB289, P > 0.05
recombinant CYP4F3B = biological target: T2, recombinant CYP4F3B (Homo sapiens, UniProt Q08477); test: Effect of α-NF on M1 formation by recombinant CYP4F3B; assay type: biochemical; conditions: 1 μM α-NF, 3 μM DB289, P > 0.05
T2 sequence (Q08477 1-520 isoform Q08477-2): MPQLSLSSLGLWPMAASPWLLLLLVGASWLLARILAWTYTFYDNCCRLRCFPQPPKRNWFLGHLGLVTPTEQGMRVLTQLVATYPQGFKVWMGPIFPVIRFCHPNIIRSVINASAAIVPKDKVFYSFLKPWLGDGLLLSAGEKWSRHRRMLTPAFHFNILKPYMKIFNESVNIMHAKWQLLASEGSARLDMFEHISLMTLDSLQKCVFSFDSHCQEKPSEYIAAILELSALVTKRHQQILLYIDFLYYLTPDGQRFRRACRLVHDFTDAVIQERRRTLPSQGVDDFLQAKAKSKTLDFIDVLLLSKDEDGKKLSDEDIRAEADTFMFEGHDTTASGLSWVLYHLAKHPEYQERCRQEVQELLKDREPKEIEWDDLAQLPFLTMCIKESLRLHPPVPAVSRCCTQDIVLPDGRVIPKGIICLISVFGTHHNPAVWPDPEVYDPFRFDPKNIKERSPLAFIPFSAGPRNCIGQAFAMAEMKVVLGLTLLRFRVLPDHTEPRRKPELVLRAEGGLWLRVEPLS

recombinant CYP2J2 [8] = biological target: T3, recombinant CYP2J2 (Homo sapiens, UniProt P51589); test: Effect of α-NF on M1 formation by recombinant CYP2J2; assay type: biochemical; conditions: recombinant CYP2J2 10 pmol/ml, 1 μM α-NF, 3 μM DB289, P < 0.05
T3 sequence (P51589 1-502): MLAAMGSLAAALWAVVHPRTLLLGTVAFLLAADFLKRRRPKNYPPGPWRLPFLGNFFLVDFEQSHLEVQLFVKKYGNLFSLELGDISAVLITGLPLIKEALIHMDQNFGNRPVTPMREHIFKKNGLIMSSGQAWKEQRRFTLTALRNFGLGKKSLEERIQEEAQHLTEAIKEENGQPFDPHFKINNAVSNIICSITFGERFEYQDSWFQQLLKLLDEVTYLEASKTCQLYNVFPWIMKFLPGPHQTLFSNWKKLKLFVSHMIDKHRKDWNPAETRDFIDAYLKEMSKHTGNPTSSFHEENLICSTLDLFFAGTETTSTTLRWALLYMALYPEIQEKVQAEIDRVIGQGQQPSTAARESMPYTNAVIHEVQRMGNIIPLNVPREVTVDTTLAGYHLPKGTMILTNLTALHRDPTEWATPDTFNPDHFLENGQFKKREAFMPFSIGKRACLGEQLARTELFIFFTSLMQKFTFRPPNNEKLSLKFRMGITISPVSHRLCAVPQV

[9] = M1 formation, HIM 3, 0.2 mg/ml protein
[10] = M1 formation, HIM 7, 0.2 mg/ml protein
[11] = M1 formation, HIM 30, 0.2 mg/ml protein
[12] = M1 formation, HIM 31, 0.2 mg/ml protein

N=C(N)c1ccc(-c2ccc(-c3ccc(C(=N)N)cc3)o2)cc1 [DB75, 2,5-bis(4-amidinophenyl) furan]
Phase I metabolite detection (HPLC/UV) (pooled HIM): not detected

CONC(=N)c1ccc(-c2ccc(-c3ccc(C(=N)NOC)cc3)o2)cc1 [DB289, 2,5-bis(4-amidinophenyl)furan-bis-O-methylamidoxime]
solubility in the incubation buffer [1]: limited
total intrinsic clearance of M1 formation by HIM relative to pooled HLM ([2]; HIM versus pooled HLM): at most 10%
Vmax(1) ([2]; M1 formation, HIM 1, 0.2 mg/ml protein): 0.12 nmol/min/mg protein
KMapp(1) ([2]; M1 formation, HIM 1, 0.2 mg/ml protein, biphasic): 0.8 µM
Vmax(1) ([2]; M1 formation, HIM 2, 0.1 mg/ml protein): 0.42 nmol/min/mg protein
KMapp(1) ([2]; M1 formation, HIM 2, 0.1 mg/ml protein, biphasic): 0.7 µM
Vmax(1) [2, 9]: 0.24 nmol/min/mg protein
KMapp(1) [2, 9]: 1.3 µM
Vmax(1) [2, 10]: 0.89 nmol/min/mg protein
KMapp(1) [2, 10]: 1.3 µM
KMapp(1) ([2]; M1 formation, HIM 12, 0.2 mg/ml protein): 2.3 µM
KMapp(1) ([2]; M1 formation, HIM 23A, 0.2 mg/ml protein, biphasic): 2.4 µM
Vmax(1) [2, 11]: 0.19 nmol/min/mg protein
KMapp(1) [2, 11]: 0.6 µM
Vmax(1) [2, 12]: 0.02 nmol/min/mg protein
KMapp(1) [2, 12]: 1.4 µM
Vmax(1) ([2]; M1 formation, HIM 32, 0.1 mg/ml protein): 0.44 nmol/min/mg protein
KMapp(1) ([2]; M1 formation, HIM 32, 0.1 mg/ml protein, 37°C): 0.6 µM
KMapp(1), average ([2]; M1 formation, nine individual HIM): 1.3 µM
Vmax(1) ([2]; M1 formation, pooled HIM, 0.2 mg/ml protein): 0.19 nmol/min/mg protein
KMapp(1) ([2]; M1 formation, pooled HIM, 0.2 mg/ml protein, biphasic): 0.7 µM
microsomal CLint ([3]; human intestinal microsomes (individual HIM 32), pH 7.4, CL′int(1), M1 formation, HIM 32, Vmax(1)/KMapp(1)): 730 µL/min/mg
microsomal CLint ([3]; human intestinal microsomes (pooled and nine individual HIM), pH 7.4, total intrinsic clearance [CL′int(1) + CL′int(2)] of M1 formation, range, HIM): 10 to 730 µL/min/mg
variation in M1 formation rates (HLM): 4 fold and ~ 4 fold
KMapp(1) [4]: 0.5 µM
coefficient of variation for Cmax [5]: approximately 50%
coefficient of variation for area under the curve [5]: approximately 50%
coefficient of variation for terminal half-life [5]: approximately 50%

CON=C(N)c1ccc(-c2ccc(-c3ccc(C(N)=NO)cc3)o2)cc1 [M1]
Phase I metabolite detection (HPLC/UV) (pooled HIM): identified
fraction of M1 further metabolized (pooled HIM; within the first 15 min of incubation, 10 μM DB289, pooled HIM): Less than 10%

NC(=NO)c1ccc(-c2ccc(-c3ccc(C(N)=NO)cc3)o2)cc1 [M2]
Phase I metabolite detection (HPLC/UV) (pooled HIM): identified

CON=C(N)c1ccc(-c2ccc(-c3ccc(C(=N)N)cc3)o2)cc1 [M3]
Phase I metabolite detection (HPLC/UV) (pooled HIM): identified

N=C(N)c1ccc(-c2ccc(-c3ccc(C(N)=NO)cc3)o2)cc1 [M4]
Phase I metabolite detection (HPLC/UV) (pooled HIM): not detected

CCCCC/C=C\C/C=C\C/C=C\C/C=C\CCCC(=O)O [arachidonic acid]
Km of 20-HETE formation, CYP4A11 relative to CYP4F2 (purified CYP4A11): 10 fold

CC(C)(C)c1ccc(C(=O)CCCN2CCC(OC(c3ccccc3)c3ccccc3)CC2)cc1 [ebastine]
Km (recombinant CYP2J2 [6]): 1.3 µM

CCCCCCCCCCCC(=O)O [lauric acid]
inhibition of M1 formation ([7]; pooled HIM 0.2 mg/ml, 3 μM DB289, 5 min, inhibitor concentration as in Fig. 2A): lack of inhibition

O=c1cc(-c2ccccc2)oc2c1ccc1ccccc12 [α-NF, α-naphthoflavone]
effect on M1 formation (recombinant CYP4F2): not significant
activation of M1 formation (recombinant CYP3A4): 120%
effect on M1 formation (pooled HLM): not significant
activation of M1 formation ([7]; different lot of pooled HIM, 1 μM α-NF, 3 μM DB289, P < 0.05): 34%
activation of M1 formation ([7]; pooled HIM, 3 μM DB289 (Fig. 2A)): 43%
effect on M1 formation (recombinant CYP4F3B): not significant
activation of M1 formation (recombinant CYP2J2 [8]): 55%

Source: article PMC2364724 (Drug metabolism and disposition: the biological fate of …, 2007)
